Shown are actives, neighbours in structure and some others; about 2.1% of the full set was active somewhere.
XiGFP reactiv = activators of X-chromosome reactivation in mouse fibroblasts; actives 0.055% (n = 360,000); activation, % at 7.58 µM; XiGFP mouse fibroblasts, % GFP-positive cells imaging, 3 d; cells co-treated with 5-aza-dC sensitizer; scaled so ellipticine positive control = 100%; AID 743238;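 active = mean normalized replicate activation at least 10% and every replicate at or above 10%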;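 also: 0% = median of on-plate neutral control wells and 100% = ellipticine 6 µM median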
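System: 68-5-11 XiGFP fibroblast line; Timing: 3 days compound exposure; Compound dosing: one concentration, pinned; Benchmarks: positive control ellipticine, 6 µM final; Buffer or medium: DMEM containing 5-aza-dC.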
Statin myotox sup = protects C2C12 myotubes from simvastatin toxicity. ATP luminescence, 48 h; scaled: DMSO 0, geranylgeraniol control 100. rescue of ATP level, % at 7.49 µM. actives 0.78% (n = 330,000);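 active = mean ATP rescue above about 67%, or every replicate alone reaching that limit, limit read from the data, passing the limit was not always enough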;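 also: myotubes were challenged with 10 µM simvastatin during compound exposure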
Cneo AK release = Cryptococcus neoformans lysis via adenylate kinase release; C. neoformans lysis, adenylate kinase release luminescence, 4 h; normalised: neutral wells 0, clomiphene wells 100; lysis activity, % at 15 µM; actives 0.2% (n = 360,000);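 active = mean lysis activity across replicates of at least 80%, whatever share of replicates individually reach that level; inactive = mean lysis activity below 80%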
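Schedule: static 4 h at 37 °C with compound, 1 h detection; system: C. neoformans cells; benchmarks: Clomiphene as positive control; buffer or medium: fresh YPD medium; measure: luminescence rise reflecting yeast cell lysis; measured by: luminescent adenylate kinase detection reagent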
DENV2 CPE = DENV2-induced cell death inhibition; DENV2-infected cells, cytopathic effect rescue, plate reader; CPE inhibition, % at 9.99 µM; actives 1.7% (n = 350,000); in the data active = CPE inhibition above about 20%, passing the limit was not always enough; tested in BHK-21 cells;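 also: 0% = median of neutral control wells and 100% = median of positive control wells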
Numbers without * were called inactive; . = not tested or not shown.

SMILES | XiGFP reactiv | Statin myotox sup | Cneo AK release | DENV2 CPE
CNC[C@H]1OCCCC[C@@H](C)Oc2ccc(NS(=O)(=O)c3c(C)noc3C)cc2C(=O)N([C@H](C)CO)C[C@H]1C | 0 | . | -22 | -12
C[C@@H]1CN([C@@H](C)CO)C(=O)c2cc(NC(=O)Nc3cccc4ccccc34)ccc2O[C@@H](C)CCCCO[C@@H]1CN(C)CC1CCCCC1 | 0 | . | -2 | -3
COc1ccc2c3c(n(C)c2c1)[C@@H](CO)N(C(C)=O)CC31CN(C(=O)Nc2ccc(F)cc2)C1 | 0 | . | . | 4
O=C(CSc1nnnn1-c1ccccc1)NC(=O)NCc1ccco1 | . | 95* | -1 | .
Cc1cccc(NC(=O)C2CCCN2C(=O)OCC(C)C)c1 (stereo unspecified) | . | . | 0 | .
CC(C)NC(=O)N(C)C[C@H]1OCCCC[C@H](C)Oc2ccc(NC(=O)C3CCCCC3)cc2C(=O)N([C@@H](C)CO)C[C@@H]1C | 0 | . | 2 | 5
CCNC(=O)/C(=C/c1ccc2c(c1)OCO2)NC(=O)c1ccc(Br)cc1 | . | 79* | 0 | .
N#Cc1cc2cc3c(cc2nc1Cl)OCCO3 | 0 | 6 | . | 41*
COc1ccc(C(=O)C[C@@H]2OC[C@H](C)N2S(=O)(=O)c2ccc(C)cc2)cc1OC | 0 | . | . | 57*
Nc1ccc(-c2cc3ccccc3c(=O)o2)cc1 | 0 | 4 | 2 | 67*
C[C@@H]1CN([C@@H](C)CO)C(=O)c2cc(NC(=O)Nc3ccc4c(c3)OCO4)ccc2O[C@@H]1CN(C)Cc1ccc2c(c1)OCO2 | 0 | -59 | -1 | 42*
Cc1noc(C)c1NC(=O)Nc1ccc2c(c1)C(=O)N([C@@H](C)CO)C[C@@H](C)[C@@H](CN(C)S(=O)(=O)c1ccc(Cl)cc1)O2 | 0 | -11 | 2 | -3
C#CCOCCOCCOCCNc1nc(N2CCN(C(=O)CCCCCCCCCCNC(=O)[C@@H]([C@H](C)O)n3cc(C)nn3)CC2)nc(N2CCN(C(=O)CCCCCCCCCCNC(=O)[C@@H]([C@H](C)O)n3cc(C)nn3)CC2)n1 | 0 | 77* | 1 | .
N#CC1(NC(=O)CSc2ccccn2)CCCCC1 | 0 | -13 | . | 111*
N#C[C@H]1[C@@H](c2ccc(C#CC3CCCC3)cc2)[C@@H](CO)N1S(=O)(=O)c1ccccc1 | 0 | -302 | 9 | -5
C[C@@H]1CN([C@H](C)CO)C(=O)c2cc(NC(=O)c3ccccc3)ccc2O[C@@H](C)CCCCO[C@H]1CN(C)S(=O)(=O)c1ccc(Cl)cc1 | 0 | . | 3 | 19
C[C@H]1CN([C@@H](C)CO)C(=O)c2cc(NC(=O)C3CC3)ccc2O[C@H]1CN(C)S(=O)(=O)c1cccs1 | -1 | 23 | -2 | 36*
C[C@@H]1CCCCO[C@H](CN(C)Cc2ccncc2)[C@@H](C)CN([C@H](C)CO)C(=O)c2cc(NC(=O)NC3CCCCC3)ccc2O1 | 0 | -15 | 0 | 11
Cc1ccc(S(=O)(=O)N(C)C[C@H]2Oc3c(NC(=O)Nc4ccccc4)cccc3C(=O)N([C@H](C)CO)C[C@H]2C)cc1 | 0 | 117* | 2 | -3
C[C@@H]1CCCCO[C@H](CN(C)S(=O)(=O)c2cccs2)[C@H](C)CN([C@@H](C)CO)C(=O)c2cc(NS(C)(=O)=O)ccc2O1 | 0 | 35 | -1 | -1
O=C(O)CSc1nc(-c2ccc(Cl)cc2)nc2c1oc1ccccc12 | 0 | . | 2 | -3
COc1ccc2c3c([nH]c2c1)[C@H](CO)N(C(=O)C1CCCC1)CC31CN(C(=O)NC(C)C)C1 | 0 | . | . | -10
C[C@@H]1CN([C@@H](C)CO)C(=O)Cc2cc(NC(=O)Nc3ccccc3)ccc2O[C@H]1CN(C)S(=O)(=O)c1cccs1 | -1 | 9 | 2 | 25*
C[C@@H]1CN([C@H](C)CO)C(=O)Cc2cc(NC(=O)c3ccncc3)ccc2O[C@H]1CN(C)Cc1ccc(C(=O)Nc2ccccc2N)cc1 | 0 | . | . | -2
Cn1cc(C(=O)Nc2ccc(F)c(F)c2)cn1 | . | 90* | 2 | .
O=C(CN1C(=O)NC2(CCCC2)C1=O)N1CCN(S(=O)(=O)c2ccccc2[N+](=O)[O-])CC1 | 0 | 21 | -2 | 38*
O=C(C[C@H]1CC[C@H]2[C@@H](COC[C@@H](O)CN2C(=O)Nc2cc(Cl)cc(Cl)c2)O1)N1CCCCC1 | 0 | -9 | 45 | 30*
Cc1noc(C)c1NC(=O)N(C)C[C@@H]1Oc2ccc(NC(=O)C3CC3)cc2CC(=O)N([C@H](C)CO)C[C@@H]1C | 0 | 8 | 107* | 12

High-throughput results as filed in PubChem BioAssay.
